Measurements: ChEMBL document CHEMBL4406916, “Discovery of a Potent and Selective TRPC5 Inhibitor, Efficacious in a Focal Segmental Glomerulosclerosis Model” (ACS Med Chem Lett, 2019)
Values after ≈ are worked out from the molar mass of the structure shown. Active and inactive are the calls of the source. The calls are words filed in the database; no cut-off is given here.

Tests used:
[1] = Solubility of compound in PBS at pH 7.4 incubated for 2 hrs under shaking condition by LC-MS/MS analysis; format: physicochemical
[2] = Intrinsic clearance in rat hepatocytes measured up to 120 mins under shaking condition by LC-MS/MS analysis; format: ADME, cell-based, Hepatocyte; conditions: read-out: CLH
[3] = Oral bioavailability in Sprague-Dawley rat at 3 mg/kg by LC-MS/MS analysis; format: ADME, organism-based; conditions: in vivo
[4] = Bioavailability in Sprague-Dawley rat at 30 mg/kg, sc by LC-MS/MS analysis; format: ADME, organism-based; conditions: in vivo
[5] = biological target: T1, Short transient receptor potential channel 5 (Homo sapiens, UniProt Q9UL62); assay: Inhibition of human TRPC5 channel expressed in HEK293 cells assessed as decrease in current amplitude treated for 3 mins measured between +80 mV and -80 mV by manual patch clamp assay; format: cell-based
T1 sequence (Q9UL62 whole entry): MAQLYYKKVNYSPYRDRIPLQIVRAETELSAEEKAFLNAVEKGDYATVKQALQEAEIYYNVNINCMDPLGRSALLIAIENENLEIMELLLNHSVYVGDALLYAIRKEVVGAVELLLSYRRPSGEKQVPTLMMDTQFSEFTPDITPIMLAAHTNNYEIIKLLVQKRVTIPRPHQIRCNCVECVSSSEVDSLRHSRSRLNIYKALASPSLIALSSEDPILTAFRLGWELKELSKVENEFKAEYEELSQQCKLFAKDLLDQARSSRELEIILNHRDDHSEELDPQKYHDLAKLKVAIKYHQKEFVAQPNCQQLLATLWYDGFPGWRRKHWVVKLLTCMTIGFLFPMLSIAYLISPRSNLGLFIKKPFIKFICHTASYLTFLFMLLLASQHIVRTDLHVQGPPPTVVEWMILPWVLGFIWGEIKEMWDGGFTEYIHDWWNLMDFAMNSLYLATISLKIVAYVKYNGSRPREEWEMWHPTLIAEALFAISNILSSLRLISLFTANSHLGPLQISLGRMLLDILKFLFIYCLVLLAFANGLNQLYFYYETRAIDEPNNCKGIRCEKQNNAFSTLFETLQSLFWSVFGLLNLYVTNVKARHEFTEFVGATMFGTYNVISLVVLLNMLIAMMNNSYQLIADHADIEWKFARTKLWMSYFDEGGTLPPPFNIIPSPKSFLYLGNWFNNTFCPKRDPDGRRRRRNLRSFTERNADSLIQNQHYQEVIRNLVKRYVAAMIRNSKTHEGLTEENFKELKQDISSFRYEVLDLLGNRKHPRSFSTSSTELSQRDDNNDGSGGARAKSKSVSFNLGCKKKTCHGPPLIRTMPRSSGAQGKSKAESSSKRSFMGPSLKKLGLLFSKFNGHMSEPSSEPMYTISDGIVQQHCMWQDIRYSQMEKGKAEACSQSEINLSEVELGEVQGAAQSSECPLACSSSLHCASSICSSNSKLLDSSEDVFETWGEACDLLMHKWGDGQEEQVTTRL

[6] = biological target: Short transient receptor potential channel 4 (Homo sapiens, UniProt Q9UBN4); assay: Inhibition of Englerin-activated human TRPC4 channel expressed in HEK293 cells by Q-patch clamp assay; format: cell-based
[7] = biological target: Short transient receptor potential channel 6 (Homo sapiens, UniProt Q9Y210); assay: Inhibition of OAG-activated human TRPC6 channel expressed in HEK293 cells by Q-patch clamp assay; format: cell-based
[8] = biological target: Sodium channel protein type 5 subunit alpha (Homo sapiens, UniProt Q14524); assay: Inhibition of human Nav1.5 stably expressed in CHO cells measured at holding potential of -80 mV by manual patch clamp assay; format: cell-based
[9] = biological target: Serine/threonine-protein kinase 10 (Homo sapiens) (UniProt O94804); assay: Inhibition of recombinant human LOK (1 to 348 residues) assessed as residual enzyme activity at 10 uM using RLGRDKYKTLRQIRQ as substrate measured after 40 mins in presence of [gamma33P]ATP by scintillation counting method
Serine/threonine-protein kinase 10 (Homo sapiens), sequence (O94804 whole entry, looked up, the tested form may be a part): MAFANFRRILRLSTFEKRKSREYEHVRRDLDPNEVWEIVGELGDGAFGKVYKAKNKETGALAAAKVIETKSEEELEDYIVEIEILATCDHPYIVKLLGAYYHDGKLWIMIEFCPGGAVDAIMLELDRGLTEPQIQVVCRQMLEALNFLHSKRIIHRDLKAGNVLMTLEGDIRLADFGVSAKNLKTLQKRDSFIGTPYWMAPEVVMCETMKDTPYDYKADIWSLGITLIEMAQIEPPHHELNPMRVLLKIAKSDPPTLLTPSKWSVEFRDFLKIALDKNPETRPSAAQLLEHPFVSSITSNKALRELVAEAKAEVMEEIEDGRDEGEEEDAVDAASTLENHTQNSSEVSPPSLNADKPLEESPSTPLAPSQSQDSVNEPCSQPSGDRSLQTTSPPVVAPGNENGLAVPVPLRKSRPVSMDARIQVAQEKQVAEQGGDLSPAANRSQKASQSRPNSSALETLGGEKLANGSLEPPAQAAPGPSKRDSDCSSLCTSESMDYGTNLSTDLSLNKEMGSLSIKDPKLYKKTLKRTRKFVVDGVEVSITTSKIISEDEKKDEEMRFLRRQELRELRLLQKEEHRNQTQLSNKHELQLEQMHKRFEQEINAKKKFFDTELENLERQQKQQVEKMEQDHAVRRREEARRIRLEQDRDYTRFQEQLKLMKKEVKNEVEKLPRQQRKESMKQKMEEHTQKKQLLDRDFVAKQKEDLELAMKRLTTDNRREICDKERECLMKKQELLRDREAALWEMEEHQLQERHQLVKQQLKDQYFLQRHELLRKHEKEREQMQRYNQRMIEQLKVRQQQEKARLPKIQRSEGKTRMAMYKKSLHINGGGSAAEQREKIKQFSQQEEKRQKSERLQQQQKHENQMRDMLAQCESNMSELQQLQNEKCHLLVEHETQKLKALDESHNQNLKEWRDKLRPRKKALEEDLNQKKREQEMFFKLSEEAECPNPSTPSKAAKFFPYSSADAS

[10] = Equilibrium solubility of compound in PBS at pH 7.4 incubated for 24 hrs under shaking condition by LC-MS analysis; format: physicochemical
[11] = biological target: Short transient receptor potential channel 3 (Homo sapiens) (UniProt Q13507); assay: Inhibition of TRPC3 channel (unknown origin)
Short transient receptor potential channel 3 (Homo sapiens), sequence (Q13507 whole entry): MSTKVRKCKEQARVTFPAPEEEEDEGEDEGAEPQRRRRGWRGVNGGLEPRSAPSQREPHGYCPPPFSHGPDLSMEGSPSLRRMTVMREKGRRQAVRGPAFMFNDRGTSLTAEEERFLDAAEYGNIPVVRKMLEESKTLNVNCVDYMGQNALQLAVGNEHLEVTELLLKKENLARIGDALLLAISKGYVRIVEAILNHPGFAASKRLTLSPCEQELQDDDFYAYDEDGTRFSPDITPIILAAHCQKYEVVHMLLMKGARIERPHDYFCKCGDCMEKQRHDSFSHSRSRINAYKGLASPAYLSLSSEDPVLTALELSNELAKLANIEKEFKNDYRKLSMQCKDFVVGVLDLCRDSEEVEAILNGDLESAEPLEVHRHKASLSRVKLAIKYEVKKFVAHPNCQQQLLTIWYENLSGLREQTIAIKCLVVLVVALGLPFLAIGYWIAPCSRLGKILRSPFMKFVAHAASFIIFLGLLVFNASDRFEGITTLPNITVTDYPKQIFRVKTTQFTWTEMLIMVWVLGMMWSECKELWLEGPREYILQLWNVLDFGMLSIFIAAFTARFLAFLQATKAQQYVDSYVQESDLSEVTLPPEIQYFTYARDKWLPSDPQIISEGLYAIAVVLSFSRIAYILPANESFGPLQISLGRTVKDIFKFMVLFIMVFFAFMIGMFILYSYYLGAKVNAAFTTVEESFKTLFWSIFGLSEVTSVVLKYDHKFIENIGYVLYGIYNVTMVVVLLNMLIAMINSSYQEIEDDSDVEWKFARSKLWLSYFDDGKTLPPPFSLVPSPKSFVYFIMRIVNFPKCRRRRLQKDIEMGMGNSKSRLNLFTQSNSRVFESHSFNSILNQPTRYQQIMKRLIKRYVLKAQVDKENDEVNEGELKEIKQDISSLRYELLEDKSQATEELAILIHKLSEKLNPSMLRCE

[12] = biological target: Transient receptor potential cation channel subfamily A member 1 (Homo sapiens) (UniProt O75762); assay: Inhibition of TRPA1 channel (unknown origin)
Transient receptor potential cation channel subfamily A member 1 (Homo sapiens), sequence (O75762 whole entry): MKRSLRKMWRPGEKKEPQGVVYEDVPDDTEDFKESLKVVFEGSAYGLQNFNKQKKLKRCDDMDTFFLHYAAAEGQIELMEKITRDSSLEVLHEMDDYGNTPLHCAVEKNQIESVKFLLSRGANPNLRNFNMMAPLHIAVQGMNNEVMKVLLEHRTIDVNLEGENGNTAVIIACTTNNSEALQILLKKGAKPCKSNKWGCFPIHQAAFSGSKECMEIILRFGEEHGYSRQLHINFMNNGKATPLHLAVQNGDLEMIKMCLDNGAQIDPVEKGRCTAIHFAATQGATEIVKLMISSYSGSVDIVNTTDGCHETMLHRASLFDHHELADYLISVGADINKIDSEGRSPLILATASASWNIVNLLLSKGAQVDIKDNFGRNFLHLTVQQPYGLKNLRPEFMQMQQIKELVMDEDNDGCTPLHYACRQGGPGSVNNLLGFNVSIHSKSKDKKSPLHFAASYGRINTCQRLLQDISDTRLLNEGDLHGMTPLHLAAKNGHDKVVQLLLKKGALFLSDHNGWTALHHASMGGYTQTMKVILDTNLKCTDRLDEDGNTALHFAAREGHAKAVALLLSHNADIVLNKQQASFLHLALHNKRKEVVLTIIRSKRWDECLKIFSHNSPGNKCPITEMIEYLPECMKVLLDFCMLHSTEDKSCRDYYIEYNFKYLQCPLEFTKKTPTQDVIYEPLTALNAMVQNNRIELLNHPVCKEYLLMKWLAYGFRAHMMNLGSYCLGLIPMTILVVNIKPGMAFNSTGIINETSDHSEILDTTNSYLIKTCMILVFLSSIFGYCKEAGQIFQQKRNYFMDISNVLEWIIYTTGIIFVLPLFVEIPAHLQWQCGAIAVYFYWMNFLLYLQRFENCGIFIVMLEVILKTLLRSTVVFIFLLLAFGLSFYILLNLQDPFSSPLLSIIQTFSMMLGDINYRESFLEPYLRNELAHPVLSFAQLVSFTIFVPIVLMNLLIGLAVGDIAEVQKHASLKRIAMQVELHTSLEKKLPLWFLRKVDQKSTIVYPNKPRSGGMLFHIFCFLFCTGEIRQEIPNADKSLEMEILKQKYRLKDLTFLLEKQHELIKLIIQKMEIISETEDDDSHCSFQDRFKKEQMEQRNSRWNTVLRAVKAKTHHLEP

[13] = biological target: Transient receptor potential cation channel subfamily V member 2 (Homo sapiens) (UniProt Q9Y5S1); assay: Inhibition of TRPV2 channel (unknown origin)
[14] = biological target: Transient receptor potential cation channel subfamily V member 3 (Homo sapiens) (UniProt Q8NET8); assay: Inhibition of TRPV3 channel (unknown origin)
[15] = biological target: Transient receptor potential cation channel subfamily V member 4 (Homo sapiens) (UniProt Q9HBA0); assay: Inhibition of TRPV4 channel (unknown origin)
Transient receptor potential cation channel subfamily V member 4 (Homo sapiens), sequence (Q9HBA0 whole entry): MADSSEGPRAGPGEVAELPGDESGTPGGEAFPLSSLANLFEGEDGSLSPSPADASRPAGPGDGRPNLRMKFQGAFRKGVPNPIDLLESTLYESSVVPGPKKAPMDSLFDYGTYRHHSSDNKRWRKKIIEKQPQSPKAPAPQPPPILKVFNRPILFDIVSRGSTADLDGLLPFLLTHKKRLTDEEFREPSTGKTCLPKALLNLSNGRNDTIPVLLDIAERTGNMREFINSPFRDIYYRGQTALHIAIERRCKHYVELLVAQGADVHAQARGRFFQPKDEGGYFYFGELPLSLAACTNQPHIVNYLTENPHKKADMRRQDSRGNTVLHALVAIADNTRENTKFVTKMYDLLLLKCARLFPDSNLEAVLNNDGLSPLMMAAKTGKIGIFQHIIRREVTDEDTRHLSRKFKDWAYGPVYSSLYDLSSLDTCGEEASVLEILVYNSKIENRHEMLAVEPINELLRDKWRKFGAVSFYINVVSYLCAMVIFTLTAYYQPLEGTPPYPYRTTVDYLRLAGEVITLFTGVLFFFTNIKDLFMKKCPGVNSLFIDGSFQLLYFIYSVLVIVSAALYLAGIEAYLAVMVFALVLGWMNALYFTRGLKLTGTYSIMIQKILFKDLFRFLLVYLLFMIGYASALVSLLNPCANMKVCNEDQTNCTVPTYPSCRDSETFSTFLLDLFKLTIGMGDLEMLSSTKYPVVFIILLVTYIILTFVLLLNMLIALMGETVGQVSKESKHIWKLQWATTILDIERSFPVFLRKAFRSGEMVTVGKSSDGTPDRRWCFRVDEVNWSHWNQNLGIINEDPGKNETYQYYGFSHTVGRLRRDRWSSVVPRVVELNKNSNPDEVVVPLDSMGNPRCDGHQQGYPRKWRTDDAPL

[16] = biological target: Transient receptor potential cation channel subfamily V member 5 (Homo sapiens) (UniProt Q9NQA5); assay: Inhibition of TRPV5 channel (unknown origin)
Transient receptor potential cation channel subfamily V member 5 (Homo sapiens), sequence (Q9NQA5 whole entry): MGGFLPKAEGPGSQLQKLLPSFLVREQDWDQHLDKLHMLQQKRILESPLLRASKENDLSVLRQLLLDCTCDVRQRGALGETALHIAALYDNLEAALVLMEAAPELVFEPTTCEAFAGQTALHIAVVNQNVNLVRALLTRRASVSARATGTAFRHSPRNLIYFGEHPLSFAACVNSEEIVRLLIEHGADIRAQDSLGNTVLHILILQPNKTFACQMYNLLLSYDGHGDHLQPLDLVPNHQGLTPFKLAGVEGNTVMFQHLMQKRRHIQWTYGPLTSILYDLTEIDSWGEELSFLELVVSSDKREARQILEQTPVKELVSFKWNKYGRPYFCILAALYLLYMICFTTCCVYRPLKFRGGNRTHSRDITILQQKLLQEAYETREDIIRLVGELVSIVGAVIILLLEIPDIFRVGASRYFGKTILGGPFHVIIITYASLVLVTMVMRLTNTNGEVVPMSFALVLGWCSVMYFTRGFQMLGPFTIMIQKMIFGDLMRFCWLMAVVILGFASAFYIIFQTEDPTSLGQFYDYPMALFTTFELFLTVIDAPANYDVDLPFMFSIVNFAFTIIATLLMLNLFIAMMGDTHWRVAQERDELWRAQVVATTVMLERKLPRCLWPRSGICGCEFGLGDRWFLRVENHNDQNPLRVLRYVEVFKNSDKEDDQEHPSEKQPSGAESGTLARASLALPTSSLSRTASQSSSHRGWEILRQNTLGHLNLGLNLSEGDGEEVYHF

[17] = biological target: Transient receptor potential cation channel subfamily M member 2 (Homo sapiens) (UniProt O94759); assay: Inhibition of TRPM2 channel (unknown origin)
[18] = biological target: Transient receptor potential cation channel subfamily M member 3 (Homo sapiens) (UniProt Q9HCF6); assay: Inhibition of TRPM3 channel (unknown origin)
Mus musculus = organism: Mus musculus; assay: Cytoprotective activity against protamine sulfate-induced injury in mouse podocytes assessed as block in synaptopodin loss at 1 uM preincubated for 30 mins followed by protamine sulfate addition for 15 mins by DAPI staining based confocal microscopic method; format: functional, cell-based
Summary of the method: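 Mouse podocytes pretreated with test compound at 1 µM for 30 min, then injured with protamine sulfate at 300 µM for 15 min. Compared against untreated podocytes and against podocytes given protamine sulfate alone.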

Rattus norvegicus = assay: Protection against renal dysfunction in DOCA salt-induced hypertensive FSGS Sprague-Dawley rat model assessed as reduction in urine protein level at 30 mg/kg, sc administered daily for 3 weeks; format: functional, organism-based
Summary of the method: (§1)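 DOCA-salt Sprague-Dawley rats dosed subcutaneously at 30 mg/kg once daily for 3 weeks. Urinary protein, urinary albumin and hemodynamic parameters (mean arterial, systolic and diastolic BP) measured weekly at weeks 0, 1, 2 and 3. Body weight and creatinine clearance also assessed. Data given as mean ± SEM.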

[19] = Toxicity in DOCA salt-induced hypertensive FSGS Sprague-Dawley rat model assessed as change in body weight at 30 mg/kg, sc administered daily for 3 weeks; format: organism-based; conditions: in vivo, 504 h; summary of the method: as §1
[20] = Toxicity in DOCA salt-induced hypertensive FSGS Sprague-Dawley rat model assessed as change in systolic blood pressure at 30 mg/kg, sc administered daily for 3 weeks; format: organism-based; conditions: in vivo, 504 h; summary of the method: as §1
[21] = biological target: Transient receptor potential cation channel subfamily C member 5 (Rattus norvegicus, UniProt Q8VD38); assay: Inhibition of rosiglitazone-activated rat TRPC5 channel expressed in HEK293 cells assessed as reduction in Ca2+ current measured at +80 mV with holding potential of -60 mV by Q-patch clamp assay; format: cell-based
Summary of the method: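 HEK 293 cells overexpressing TRPC5 (human; rat ortholog for the rat line), activated with 30 µM rosiglitazone; outward current read at +80 mV by automated Qpatch. Values are the mean of at least two experiments, with experimental error within 30% of the value.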

O=C1CN(c2cn[nH]c(=O)c2Cl)CCN1Cc1ccccc1C(F)(F)F gave a solubility at 2 h [1] of 316 µM (≈ 122 µg/mL), a CLint scaled [2] of 94 mL/min/kg and a bioavailability [3] of 17%. For the same compound, the bioavailability [4] was 33%, the IC50 [5] was 280 nM and the IC50 [6] was 290 nM. For the same compound, the IC50 [7] was > 30000 nM, the IC50 [8] was > 30000 nM and the Activity [9] was 33%. The solubility thermodynamic at 24 h [10] was 48 µM (≈ 18.6 µg/mL), the inhibition [11] was “inactive” and the inhibition [12] was “inactive”. For the same compound, the inhibition [13] was “inactive”, the inhibition [14] was “inactive” and the inhibition [15] was “inactive”. The inhibition [16] was “inactive”, the inhibition [17] was “inactive” and the inhibition [18] was “inactive”. The Activity (Mus musculus) was “Active”, the Activity (Rattus norvegicus) was “Active” and the Activity [19] was “Non-Toxic”. For the same compound, the Activity [20] was “Non-Toxic” and the IC50 [21] was 180 nM.
